Experimental data pooled from the literature.
Lines come from different studies, so protocols differ.
Target: Phosphatidylinositol 4-phosphate 5-kinase type-1 gamma (PIP5K1C, Homo sapiens, UniProt O60331)

observed	technique	concentration	remaining binding	Compound
binding		1 µM	77%	CN(CCCC(F)(F)F)c1nccc(-c2cnn3ncccc23)n1
cell-free assay	competition with immobilised ligand	1 µM	68%	N#CC1(c2ccccn2)CCN(Cc2cc(C(=O)N3CCCC3)c(=O)n3ccccc23)CC1
binding		1 µM	100%	CN(c1nccc(-c2cnn3ncccc23)n1)C1CC1
cell-free assay	competition with immobilised ligand	1 µM	100%	CNC(=O)Nc1ccc2c(c1)CC[C@@]21OC(=O)N(CC(=O)N(Cc2ccc(F)cc2)[C@@H](C)C(F)(F)F)C1=O
binding		1 µM	81%	N[C@@H]1CCN(c2nccc(-c3cnn4ncccc34)n2)C1
binding	competition with immobilised ligand	1 µM	95%	COc1cnc(Nc2cccc(S(N)(=O)=O)c2)nc1N1CCN(c2ccccc2)C(=O)C1
binding		1 µM	100%	Cc1cnn2ncc(-c3ccnc(N(C)C)n3)c2c1
cell-free assay	competition with immobilised ligand	1 µM	100%	COc1ccc2c(c1)O[C@H](c1ccc(OC)c(OC)c1)C[C@@H]2NC(=O)C1(c2ccc3c(c2)OC(F)(F)O3)CC1
binding	competition with immobilised ligand	1 µM	72%	O=C(c1ccc(Nc2ncc(Cl)c(-c3ccc(Cl)s3)n2)cc1)N1CCC(N2CCCC2)CC1
cell-free assay	competition with immobilised ligand	5 µM	47%	FC(F)(F)Oc1cccc(-c2cnc3ccc(-c4ccncc4)nn23)c1
binding		1 µM	100%	CN(C)c1nccc(-c2cnc3ncccn23)n1
binding	competition with immobilised ligand	1 µM	13%	O=C(c1ccc(Nc2nccc(-c3cc4ccccc4s3)n2)cc1)N1CCC(N2CCCC2)CC1
binding	competition with immobilised ligand	10 µM	0%	c1cncc(-c2cccc(Nc3nccc(NC4CCCCC4)n3)c2)c1
cell-free assay	competition with immobilised ligand	0.1 µM	92%	C[C@@H]1CN(c2cc(-c3n[nH]c4ccc(OC5(C)CC5)cc34)ncn2)C[C@H](C)O1
binding	competition with immobilised ligand	1 µM	87%	O=C(Nc1c[nH]nc1C(=O)NC1CCNCC1)c1cc(F)cc(F)c1
binding	competition with immobilised ligand	1 µM	92%	CCN1CCN(Cc2ccc(C(=O)Nc3ccc(C)c(Oc4ccc5c(c4)CC(=O)N5)c3)cc2C(F)(F)F)CC1
binding	competition with immobilised ligand	1 µM	59%	O=C(NCCCN1CCOCC1)c1ccc(Nc2ncc(Cl)c(-c3ccc(Cl)s3)n2)cc1
binding		1 µM	95%	C[C@H]1CCN(c2nccc(-c3cnn4ncccc34)n2)C1
cell-free assay	competition with immobilised ligand	1 µM	63.7%	COc1cccc(CNC(=O)c2nc3scc(COCc4ccc(C(=O)O)cc4)c3c(=O)[nH]2)c1
